The values that follow come from ChEMBL document CHEMBL2417401, “Evaluation of steroidal amines as lipid raft modulators and potential anti-influenza agents” (Bioorg Med Chem Lett, 2013).

For orientation: IC50 means the concentration that gives 50% inhibition. What is called IC90 is the point of the concentration-response curve where the effect stands at 90%.

Data set [1] deals with Influenza A virus. Nature of the data set: Antiviral activity against Influenza A/PR8/34 (H1N1) virus infected in MDCK2 cells assessed as raft modulation using N-terminally sterol-linked peptide as tracer relative to control. The data set is classed as functional, A/Puerto Rico/8/1934(H1N1), MDCK-II. More on the design: concentration or dose not given beside the values. Put shortly: (§1)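 Raft liposomes (mol %: cholesterol 35, sphingomyelin 10.5, ganglioside M1 3.5, phosphatidylcholine 25.5, phosphatidylserine 25.5). Tracer is perylene or an N-terminally sterol-linked peptide inserted in the outer leaflet. Liposome/buffer partitioning is read by fluorescence; P is approximated as the membrane/aqueous tracer ratio. Disrafting % = 100×{1−P_steroid/P_DMSO}; augmentation % = −100×{1−P_DMSO/P_steroid}.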

Data set [2] deals with Influenza A virus. Nature of the data set: Antiviral activity against Influenza A/PR8/34 (H1N1) virus infected in MDCK2 cells assessed as inhibition of virus reproduction by ELISA. The settings on record: A/Puerto Rico/8/1934(H1N1), MDCK-II. The format is functional, organism-based. (In general: An ELISA detects its analyte on a solid surface through an enzyme-linked reagent.)

Data set [3] is described as follows: Cytotoxicity against MDCK2 cells assessed as maximum tolerated concentration by lactate dehydrogenase release assay. The data set is classed as cell-based, Canis lupus familiaris, MDCK-II. The conditions noted are these: dog, read-out: MTD. Put shortly: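 Maximum tolerated concentration in MDCKII cells from LDH release, determined under focus reduction assay conditions.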

The subject of data set [4] is Influenza A virus. Nature of the data set: Antiviral activity against Influenza A/PR8/34 (H1N1) virus infected in MDCK2 cells assessed as inhibition of virus budding by ELISA relative to control. The data set is classed as functional, A/Puerto Rico/8/1934(H1N1), MDCK-II. Put shortly: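 Infected MDCKII cells biotinylated 6 h post-infection; excess biotin quenched, and virus budded over the next hour harvested. Biotinylated particles captured on streptavidin-coated plates and detected by ELISA. Result relative to DMSO solvent control (100%).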

The nature of data set [5]: Therapeutic index, ratio of MTD for MDCK2 cells to IC50 for Influenza A/PR8/34 (H1N1) virus. The format is cell-based. The settings on record: dog, read-out: TI. Put shortly:
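TI = MTC/IC50. IC50 comes from a focus reduction cell ELISA (anti-NP antibody HB65) in MDCKII cells, which were pre-incubated 5 min with serially diluted compound and then infected with serially diluted A/PR8/34. IC50 was obtained by regression where a dose-effect relation was seen; assays were run at least twice.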

In data set [6] the test system is Influenza A virus. The data set is described as follows: Antiviral activity against Influenza A/PR8/34 (H1N1) virus infected in MDCK2 cells assessed as raft modulation using perylene as tracer relative to control. The data set is classed as functional, A/Puerto Rico/8/1934(H1N1), MDCK-II. The arrangement: concentration or dose not given beside the values. Put shortly: as §1

Data set [7] concerns Influenza A virus. Nature of the data set: Antiviral activity against Influenza A/PR8/34 (H1N1) virus infected in MDCK2 cells assessed as inactivation of virus by virucidal assay relative to control. The data set is classed as functional, A/Puerto Rico/8/1934(H1N1), MDCK-II. The arrangement: concentration or dose not given beside the values. Put shortly: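 Influenza A/PR8/34 (H1N1) incubated with compound for 30 min, then titrated by focus reduction assay (cell ELISA in MDCKII cells with anti-nucleoprotein antibody HB65). Activity expressed relative to DMSO solvent control set at 100%.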

Regarding `CC(C)CCC[C@@H](C)[C@H]1CC[C@H]2[C@@H]3CC[C@H]4C[C@H](N)CC[C@]4(C)[C@H]3CC[C@]12C`, the Activity is given as 56.3% in the data set on Influenza A virus [1], -72.8% with Influenza A virus [6] and 28.5% with Influenza A virus [7]. Further, the IC50 in the data set with Influenza A virus [2] was found to be 1.9 µM. For the same molecule, the IC90 with Influenza A virus [2] was at least 15 µM. Also, the MNTC in data set [3] worked out at 15 µM. Moreover, the “inhibition (INH)” value in the data set on Influenza A virus [4] is on record as 79.9%. The selectivity ratio in data set [5] came to 7.9.
For the molecule `CC(C)CCC[C@@H](C)[C@H]1CC[C@H]2[C@@H]3CC[C@@]4(O)[C@H](O)C(=O)CC[C@]4(C)[C@H]3CC[C@]12C`, the IC50 with Influenza A virus [2] was determined as 16 µM.
`CC(C)CCC[C@@H](C)[C@H]1CC[C@H]2[C@@H]3CC[C@H]4C[C@@H](N(C)C)CC[C@]4(C)[C@H]3CC[C@]12C`: the Activity in the data set with Influenza A virus [1] was found to be 15.6%; in the data set on Influenza A virus [6] it was 15.5%; in the data set on Influenza A virus [7], 0%. In the data set with Influenza A virus [2], the half-inhibitory concentration (IC50) came to 3.7 µM. Moreover, the IC90 in the data set with Influenza A virus [2] is at least 15 µM. Besides, in data set [3], the MNTC was 15 µM. Further, the “inhibition (INH)” value with Influenza A virus [4] is 42.8%. In addition, the selectivity ratio in data set [5] came out at 4.1.
For `CC(C)CCC[C@@H](C)[C@H]1CC[C@H]2[C@@H]3CC[C@H]4C[C@@H]([N+](C)(C)C)CC[C@]4(C)[C@H]3CC[C@]12C.[I-]`, the results for the Activity in the data set with Influenza A virus [1], in the data set with Influenza A virus [6] and with Influenza A virus [7] were 83.5%, 90.3% and 16%, respectively. Moreover, the IC50 in the data set with Influenza A virus [2] worked out at 3.5 µM. Also, the IC90 with Influenza A virus [2] is at least 12.5 µM. Further, in data set [3], the MNTC worked out at 12.5 µM. The “inhibition (INH)” value with Influenza A virus [4] stood at 94.4%. In data set [5], the selectivity ratio turned out to be 3.6.
On to `CC(C)CCC[C@@H](C)[C@H]1CC[C@H]2[C@@H]3CC=C4C[C@@H](N)CC[C@]4(C)[C@H]3CC[C@]12C`, for which the Activity is given as 78.8% in the data set on Influenza A virus [1], 83.2% in the data set with Influenza A virus [6] and 63.4% in the data set on Influenza A virus [7]. Besides, the IC50 in the data set on Influenza A virus [2] turned out to be 8.6 µM. In addition, the IC90 in the data set with Influenza A virus [2] was 11.4 µM. In addition, the MNTC in data set [3] was found to be 25 µM. In addition, in the data set with Influenza A virus [4], the “inhibition (INH)” value amounted to 50.9%. The selectivity ratio in data set [5] worked out at 2.9.
As for `CC(C)CCC[C@@H](C)[C@H]1CC[C@H]2[C@@H]3CC[C@H]4C[C@H](O)[C@@H](N)C[C@]4(C)[C@H]3CC[C@]12C`, the Activity is listed as 32.3% in the data set with Influenza A virus [1], 26.5% in the data set with Influenza A virus [6] and 75.5% with Influenza A virus [7]. Moreover, the IC50 with Influenza A virus [2] worked out at 4.7 µM. Further, the IC90 in the data set with Influenza A virus [2] is 62 µM. In addition, in data set [3], the MNTC worked out at 75 µM. In addition, in the data set on Influenza A virus [4], the “inhibition (INH)” value is 53%. The selectivity ratio in data set [5] was found to be 16.
On to `CC(C)CCC[C@@H](C)[C@H]1CC[C@H]2[C@@H]3CC[C@H]4C[C@@H](CN)CC[C@]4(C)[C@H]3CC[C@]12C`, for which the Activity is listed as -39.3% in the data set with Influenza A virus [1], -66.6% in the data set on Influenza A virus [6] and 90.3% in the data set on Influenza A virus [7]. For the same molecule, in the data set with Influenza A virus [2], the half-inhibitory concentration (IC50) is 4 µM. The IC90 in the data set on Influenza A virus [2] came out at 11.6 µM. Also, the MNTC in data set [3] worked out at 37.5 µM. In addition, the “inhibition (INH)” value with Influenza A virus [4] is 30.7%. For the same molecule, in data set [5], the selectivity ratio worked out at 9.4.
For the molecule `CC(C)CCC[C@@H](C)[C@H]1CC[C@H]2[C@@H]3CC[C@H]4C[C@H](CN)CC[C@]4(C)[C@H]3CC[C@]12C`, the Activity in the data set on Influenza A virus [1] is reported as -39.6%; with Influenza A virus [6] it was -60.3%; in the data set with Influenza A virus [7] it was 50.9%. The 50% inhibitory concentration (IC50) with Influenza A virus [2] amounted to 3.7 µM. Besides, the IC90 with Influenza A virus [2] turned out to be 7.7 µM. Also, the MNTC in data set [3] was determined as 37.5 µM. Further, the “inhibition (INH)” value in the data set on Influenza A virus [4] is 12.7%. In addition, the selectivity ratio in data set [5] is 10.1.
Regarding `CC(C)CCC[C@@H](C)[C@H]1CC[C@H]2[C@@H]3CC[C@H]4C[C@](O)(CN)CC[C@]4(C)[C@H]3CC[C@]12C`, the results for the Activity in the data set on Influenza A virus [1], in the data set on Influenza A virus [6] and with Influenza A virus [7] were 15.6%, -41.5% and 64.2%, respectively. Further, the IC50 with Influenza A virus [2] came out at 2.3 µM. For the same molecule, in the data set on Influenza A virus [2], the IC90 was determined as 21.5 µM. Also, the MNTC in data set [3] was 25 µM. In the data set with Influenza A virus [4], the “inhibition (INH)” value was 41%. The selectivity ratio in data set [5] came out at 10.9.
As to `CC(C)CCC[C@@H](C)[C@H]1CC[C@H]2[C@@H]3CC[C@H]4C[C@@H](CCN)CC[C@]4(C)[C@H]3CC[C@]12C`, the results for the Activity in the data set with Influenza A virus [1], in the data set on Influenza A virus [6] and in the data set with Influenza A virus [7] were 31.2%, -38.2% and 132%, respectively. In the data set with Influenza A virus [2], the IC50 amounted to 2.1 µM. In addition, the IC90 in the data set on Influenza A virus [2] was determined as 13.4 µM. Besides, the MNTC in data set [3] turned out to be 50 µM. Moreover, the “inhibition (INH)” value in the data set on Influenza A virus [4] came out at 65%. The selectivity ratio in data set [5] came out at 23.8.
As to `CC(C)CCC[C@@H](C)[C@H]1CC[C@H]2[C@@H]3CC[C@H]4CCNCC[C@]4(C)[C@H]3CC[C@]12C`, in the data set on Influenza A virus [2], the IC50 came out at 3.3 µM and the IC90 was 9.7 µM. The MNTC in data set [3] was 12.5 µM. The “inhibition (INH)” value with Influenza A virus [4] was found to be 61.8%. The selectivity ratio in data set [5] amounted to 3.8. Moreover, in the data set on Influenza A virus [7], the Activity is 44.1%.
As for `CC(C)CCC[C@@H](C)[C@H]1CC[C@H]2[C@@H]3CC[C@H]4NCCC[C@]4(C)[C@H]3CC[C@]12C`, the Activity is 36.1% in the data set with Influenza A virus [1], 2.8% in the data set with Influenza A virus [6] and 0% in the data set with Influenza A virus [7]. In addition, in the data set on Influenza A virus [2], the IC50 is 5.9 µM. Further, the MNTC in data set [3] is 15 µM. The “inhibition (INH)” value in the data set with Influenza A virus [4] was determined as 20.4%. The selectivity ratio in data set [5] was 2.5.
Regarding `CC(C)CCC[C@@H](C)[C@H]1CC[C@H]2[C@@H]3CC[C@@]4(O)[C@H](O)[C@@H](O)CC[C@]4(C)[C@H]3CC[C@]12C`, the results for the Activity with Influenza A virus [1], in the data set on Influenza A virus [6] and in the data set on Influenza A virus [7] were -36.5%, -65.2% and 76.7%, respectively. For the same molecule, the IC50 in the data set on Influenza A virus [2] amounted to 16.1 µM. Further, in data set [3], the MNTC stood at 15 µM. Besides, the “inhibition (INH)” value with Influenza A virus [4] is given as 39.4%. The selectivity ratio in data set [5] came to 0.9.
Regarding `CN[C@H]1CC[C@@]2(C)[C@@H](CC[C@@H]3[C@@H]2CC[C@]2(C)[C@@H]([C@H](C)CCCC(C)C)CC[C@@H]32)C1`, the Activity in the data set with Influenza A virus [1] is reported as -7%; in the data set with Influenza A virus [6], -50.5%; in the data set with Influenza A virus [7] it was 0%. Moreover, the IC50 in the data set on Influenza A virus [2] is 3.3 µM. For the same molecule, the IC90 in the data set with Influenza A virus [2] was found to be 17.5 µM. For the same molecule, the MNTC in data set [3] turned out to be 25 µM. For the same molecule, the “inhibition (INH)” value in the data set with Influenza A virus [4] is 33.8%. For the same molecule, the selectivity ratio in data set [5] was 7.6.
In the case of `CC(C)CCCC(C)C1CCC2C3CCC4CC(N)CCC4(C)C3CCC12C` (centres undefined), the Activity with Influenza A virus [1] was -7.1%; in the data set with Influenza A virus [6] it was -42.4%; in the data set with Influenza A virus [7], 47.8%. Further, the IC50 in the data set with Influenza A virus [2] is 1.7 µM. The IC90 with Influenza A virus [2] is 9 µM. The MNTC in data set [3] stood at 15 µM. The “inhibition (INH)” value with Influenza A virus [4] was determined as 51.8%. For the same molecule, the selectivity ratio in data set [5] was 8.8.
